# Where “and” joins values, the source holds several entries; their conditions need not be identical. Identical values can stand only once. Entries after “also recorded” stand apart in the source; their conditions may differ.
# Tests used:
# [1] = tested on: Factor VIII-positive cells in xenografted MM.1S tumors; experiment: IHC Factor VIII staining; assay type: in vivo, CB-17 SCID mice; settings: vs vehicle alone, tumors harvested Day 21
# How it was run: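 Xenograft-bearing mice received vehicle or 0.15 mg/kg i.v. twice weekly for three weeks. MM.1S tumors were harvested 3h after the last dose (Day 21), and paraffin-embedded sections were immunostained for Factor VIII as an angiogenesis marker. The images shown are representative of two mice per treatment.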
# MM.1S tumors = experiment: Human plasmacytoma xenograft efficacy study; assay type: in vivo, CB-17 SCID mice; settings: 0.15 mg/kg i.v. twice a week for three weeks
# How it was run: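 Male CB-17 SCID mice (4-6 wk) were given 5.0 × 106 MM.1S cells s.c. in the flank in serum-free RPMI. They then received 0.15 mg/kg i.v. or vehicle (2% DMSO/98% of 5% Solutol) twice weekly for three weeks (D1, D4, D8, D11, D15, D18); n=5 per group. Tumors were measured with calipers every third day, and volume was calculated as V = 0.5 a × b2. Mean ± SD; Student's t test, P < 0.05.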
# [2] = tested on: CHOP/GADD153, phospho-eIF2α, Bip, Hsp70 in xenografted MM.1S tumors; experiment: Immunoblot of ER stress proteins in tumor lysates; assay type: in vivo, CB-17 SCID mice; settings: tumors harvested 3h after last dose (Day 21)
# CT-L proteasome activity = settings: MTD doses (0.7 mg/m^2), other clinical trials; cited from earlier work
# [3] = target: 20S proteasome chymotrypsin-like (CT-L, β5) activity (Homo sapiens, UniProt P28074); assay type: in vivo, CB-17 SCID mice bearing human MM.1S tumors; settings: MM1.S, iv, read-out: CT-L proteasome activity inhibition in tumors, tumor, 24h after a single treatment, 0.15 mg/kg i.v.
# proteasome [4] = settings: rats, single dose 0.15 mg/kg; ref Chauhan, et al 2005; cited from earlier work
# [5] = tested on: 20S proteasome CT-L, C-L, and T-L activities; experiment: Ex vivo 20S proteasome activities; assay type: in vivo, CB-17 SCID mice bearing human MM.1S tumors; settings: for inhibition of all three proteasome activities in tumor: approximately
# How it was run: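 Male CB-17 SCID mice (4-6 wk) carrying s.c. flank MM.1S xenografts (5.0 × 10^6 cells) were dosed i.v. at ∼200-300 mm3 with 0.15 mg/kg once (D1) or three times (D1, D4, D8), or with vehicle (2% DMSO in 5% Solutol). Euthanasia at 10 min, 1, 4, 24h. Homogenates used 20 μg protein in HEPES/EDTA pH 8.0 buffer with 60 μM fluorogenic substrate (Bz-VGR-AMC for T-L) and 0.05% SDS for CT-L/C-L. Reported as % inhibition vs vehicle; mean ± SD, n = 3.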
# [6] = tested on: caspase-3 activation / PARP cleavage in xenografted MM.1S tumors; experiment: In situ detection of apoptosis and immunoblot; assay type: in vivo, CB-17 SCID mice
# How it was run: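 Xenograft-bearing mice were treated i.v. with 0.15 mg/kg or vehicle twice weekly for three weeks. Tumors were harvested on Day 21, either 3h after the last dose (immunoblot) or at endpoint (IHC). For in situ staining, apoptotic cells were identified by cleaved caspase-3. Tumor lysates (three mice per group) were immunoblotted for PARP, cleaved caspase-3 and GAPDH, using HRP-conjugated secondary antibodies and ECL detection.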
# [7] = Tolerability in efficacy study; assay type: in vivo, CB-17 SCID mice; settings: 0.15 mg/kg i.v. twice a week for three weeks
# proteasome [8] = settings: ref Chauhan, et al 2005; cited from earlier work
# [9] = tumors, single dose 0.15 mg/kg i.v.
structure (smiles),measurement,setting,value
"C[C@@]12OC(=O)[C@]1([C@@H](O)[C@@H]1C=CCCC1)NC(=O)[C@@H]2CCCl [NPI-0052, marizomib]",Factor VIII-positive cells in tumor sections,[1],dramatically decreased
same,day on which anti-MM activity (delay in tumor growth) was first evident,MM.1S tumors,7 days and 5 to 7 days
same,tumor growth relative to vehicle-treated control,MM.1S tumors,significantly decreased tumor growth
same,endoplasmic stress-response proteins in tumor lysates,[2],"upregulation of CHOP/GADD153, phospho-eIF2α, Bip, and Hsp70"
same,inhibition of CT-L proteasome activity at MTD doses,CT-L proteasome activity,Complete inhibition
same,neuropathy or myelosuppression at MTD doses,CT-L proteasome activity,without evidence of neuropathy or myelosuppression
same,inhibition at 0.15 mg/kg,[3],60%
same,time for recovery of proteasome inhibition in PWB,proteasome [4],≤ 7 days
same,time to onset of inhibition of all three proteasome activities,"[5]; PWB, liver, spleen, lung, kidney, single dose 0.15 mg/kg i.v.",≤ 10 min
same,time for proteasome activities to return to baseline,"[5]; all tissues examined except PWB and tumors, single dose",≤ 24 h
same,inhibition of proteasome activity in brain,"[5]; brain tissue, any time point after single or three doses, 0.15 mg/kg i.v., 0.15 mg/kg",does not inhibit; also recorded: no significant inhibition
same,time for recovery of all three proteasome activities,"[5]; liver, kidney, lung, spleen, after three doses",≤ 24 h
same,inhibition of all three proteasome activities in most tissues,"[5]; most tissues, without significant toxicity",greater than 70%
same,duration of proteasome inhibition,"[5]; other organs (lung, liver, spleen, kidney)",< 24 h
same,inhibition of all three proteasome activities in tumor,[5]; 24h post single dose,25-60%
same,inhibition of all three proteasome activities in tumor,[5]; 24h post third dose,70-80%
same,duration of proteasome inhibition,[5]; tumors and PWB,> 24 h
same,inhibition of all three proteasome activities,"[5]; tumors, PWB and other tissues except brain, within 10 mins following the third dose, 0.15 mg/kg i.v.",65-90%
same,time of maximal inhibition of proteasome activities in tumors,[5]; [9],24 h
same,time to onset of inhibition of proteasome activities in tumors,[5]; [9],≤ 1 h
same,PARP cleavage in tumor lysates,[6]; tumors harvested 3h after last treatment (Day 21),robust cleavage
same,caspase-3 positive cells in tumor sections,"[6]; tumors harvested day 21, vs untreated control mice",increased numbers of caspase-3 positive cells
same,"toxicity (body weight, overall appearance)",[7],not associated with any toxicity
CC(C)C[C@H](NC(=O)[C@H](Cc1ccccc1)NC(=O)c1cnccn1)B(O)O [bortezomib],time for recovery of proteasome activity in blood,proteasome [8],≥ 48 h
